Measured values: ChEMBL document CHEMBL4715736, “Identification of anticancer agents based on the thieno[2,3-b]pyridine and 1H-pyrazole molecular scaffolds” (2016)

tested on: CCRF-CEM; experiment: Growth inhibition of human CCRF-CEM cells assessed as cell growth at 10 uM incubated for 48 hrs by sulforhodamine B assay relative to control; format: functional; conditions: read-out: Activity
Summary of the method: (§1)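 NCI Developmental Therapeutics Program NCI60 panel. Compounds that were active in the 10 µM one-dose screen went on to dose–response testing. Growth at each concentration is expressed relative to untreated control (100%). GI50 (concentration giving 50% of maximal inhibition of proliferation) and TGI (concentration giving total growth inhibition) were derived from the curves.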

SMILES	growth at 10 µM [%]
COc1ccc(S(=O)(=O)n2ccc(-c3ccc4c(c3)CCC(C)(C)O4)n2)cc1	58.9

tested on: HL-60(TB); experiment: Growth inhibition of human HL-60(TB) cells assessed as cell growth at 10 uM incubated for 48 hrs by sulforhodamine B assay relative to control; format: functional; conditions: read-out: Activity
Summary of the method: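 Screened by the NCI Developmental Therapeutics Program on its panel of 60 human tumour cell lines. Compounds were first tested at a single 10 µM dose, and compounds active there went to dose-response curves. Growth is expressed relative to untreated control (100%). GI50 (50% of maximal proliferation inhibition) and TGI (total growth inhibition) were derived from the dose-response data.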

SMILES	growth at 10 µM [%]
COc1ccc(S(=O)(=O)n2ccc(-c3ccc4c(c3)CCC(C)(C)O4)n2)cc1	60

tested on: MOLT-4; experiment: Growth inhibition of human MOLT-4 cells assessed as cell growth at 10 uM incubated for 48 hrs by sulforhodamine B assay relative to control; format: functional; conditions: read-out: Activity
Summary of the method: (§2)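 Submitted to the NCI Developmental Therapeutics Program for the NCI60 human tumour cell line panel. First screen at a single 10 µM concentration. Read-out is growth relative to untreated control cells set at 100%.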

SMILES	growth at 10 µM [%]
COc1ccc(S(=O)(=O)n2ccc(-c3ccc4c(c3)CCC(C)(C)O4)n2)cc1	65.9

tested on: A549; experiment: Growth inhibition of human A549/ATCC cells assessed as cell growth at 10 uM incubated for 48 hrs by sulforhodamine B assay relative to control; format: functional; conditions: read-out: Activity; summary of the method: as §1

SMILES	growth at 10 µM [%]
COc1ccc(S(=O)(=O)n2ccc(-c3ccc4c(c3)CCC(C)(C)O4)n2)cc1	74

tested on: HOP-62; experiment: Growth inhibition of human HOP-62 cells assessed as cell growth at 10 uM incubated for 48 hrs by sulforhodamine B assay relative to control; format: functional; conditions: read-out: Activity; summary of the method: as §2

SMILES	growth at 10 µM [%]
COc1ccc(S(=O)(=O)n2ccc(-c3ccc4c(c3)CCC(C)(C)O4)n2)cc1	112

tested on: HOP-92; experiment: Growth inhibition of human HOP-92 cells assessed as cell growth at 10 uM incubated for 48 hrs by sulforhodamine B assay relative to control; format: functional; conditions: read-out: Activity; summary of the method: as §2

SMILES	growth at 10 µM [%]
COc1ccc(S(=O)(=O)n2ccc(-c3ccc4c(c3)CCC(C)(C)O4)n2)cc1	61.4

tested on: NCI-H226; experiment: Growth inhibition of human NCI-H226 cells assessed as cell growth at 10 uM incubated for 48 hrs by sulforhodamine B assay relative to control; format: functional; conditions: read-out: Activity; summary of the method: as §2

SMILES	growth at 10 µM [%]
COc1ccc(S(=O)(=O)n2ccc(-c3ccc4c(c3)CCC(C)(C)O4)n2)cc1	71.4

tested on: NCI-H322M; experiment: Growth inhibition of human NCI-H322M cells assessed as cell growth at 10 uM incubated for 48 hrs by sulforhodamine B assay relative to control; format: functional; conditions: read-out: Activity; summary of the method: as §2

SMILES	growth at 10 µM [%]
COc1ccc(S(=O)(=O)n2ccc(-c3ccc4c(c3)CCC(C)(C)O4)n2)cc1	101

tested on: NCI-H460; experiment: Growth inhibition of human NCI-H460 cells assessed as cell growth at 10 uM incubated for 48 hrs by sulforhodamine B assay relative to control; format: functional; conditions: read-out: Activity; summary of the method: as §2

SMILES	growth at 10 µM [%]
COc1ccc(S(=O)(=O)n2ccc(-c3ccc4c(c3)CCC(C)(C)O4)n2)cc1	75.4

tested on: HCT-116; experiment: Growth inhibition of human HCT-116 cells assessed as cell growth at 10 uM incubated for 48 hrs by sulforhodamine B assay relative to control; format: functional; conditions: read-out: Activity; summary of the method: as §2

SMILES	growth at 10 µM [%]
COc1ccc(S(=O)(=O)n2ccc(-c3ccc4c(c3)CCC(C)(C)O4)n2)cc1	68.3

tested on: HCT-15; experiment: Growth inhibition of human HCT-15 cells assessed as cell growth at 10 uM incubated for 48 hrs by sulforhodamine B assay relative to control; format: functional; conditions: read-out: Activity; summary of the method: as §2

SMILES	growth at 10 µM [%]
COc1ccc(S(=O)(=O)n2ccc(-c3ccc4c(c3)CCC(C)(C)O4)n2)cc1	97.6

tested on: KM12; experiment: Growth inhibition of human KM12 cells assessed as cell growth at 10 uM incubated for 48 hrs by sulforhodamine B assay relative to control; format: functional; conditions: read-out: Activity; summary of the method: as §2

SMILES	growth at 10 µM [%]
COc1ccc(S(=O)(=O)n2ccc(-c3ccc4c(c3)CCC(C)(C)O4)n2)cc1	81.9

tested on: SF-295; experiment: Growth inhibition of human SF-295 cells assessed as cell growth at 10 uM incubated for 48 hrs by sulforhodamine B assay relative to control; format: functional; conditions: read-out: Activity
Summary of the method: (§3)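 Run by the NCI Developmental Therapeutics Program as part of its 60-line human tumour panel. Each compound tested at a single 10 µM dose. Growth expressed as % relative to untreated control cells (100%).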

SMILES	growth at 10 µM [%]
COc1ccc(S(=O)(=O)n2ccc(-c3ccc4c(c3)CCC(C)(C)O4)n2)cc1	47.7

tested on: SF-539; experiment: Growth inhibition of human SF-539 cells assessed as cell growth at 10 uM incubated for 48 hrs by sulforhodamine B assay relative to control; format: functional; conditions: read-out: Activity; summary of the method: as §3

SMILES	growth at 10 µM [%]
COc1ccc(S(=O)(=O)n2ccc(-c3ccc4c(c3)CCC(C)(C)O4)n2)cc1	103

tested on: SNB-75; experiment: Growth inhibition of human SNB-75 cells assessed as cell growth at 10 uM incubated for 48 hrs by sulforhodamine B assay relative to control; format: functional; conditions: read-out: Activity; summary of the method: as §3

SMILES	growth at 10 µM [%]
COc1ccc(S(=O)(=O)n2ccc(-c3ccc4c(c3)CCC(C)(C)O4)n2)cc1	84

tested on: U-251; experiment: Growth inhibition of human U-251 cells assessed as cell growth at 10 uM incubated for 48 hrs by sulforhodamine B assay relative to control; format: functional; conditions: read-out: Activity; summary of the method: as §3

SMILES	growth at 10 µM [%]
COc1ccc(S(=O)(=O)n2ccc(-c3ccc4c(c3)CCC(C)(C)O4)n2)cc1	84.2

tested on: Malme-3M; experiment: Growth inhibition of human Malme-3M cells assessed as cell growth at 10 uM incubated for 48 hrs by sulforhodamine B assay relative to control; format: functional; conditions: read-out: Activity; summary of the method: as §2

SMILES	growth at 10 µM [%]
COc1ccc(S(=O)(=O)n2ccc(-c3ccc4c(c3)CCC(C)(C)O4)n2)cc1	110

tested on: M14; experiment: Growth inhibition of human M14 cells assessed as cell growth at 10 uM incubated for 48 hrs by sulforhodamine B assay relative to control; format: functional; conditions: read-out: Activity; summary of the method: as §2

SMILES	growth at 10 µM [%]
COc1ccc(S(=O)(=O)n2ccc(-c3ccc4c(c3)CCC(C)(C)O4)n2)cc1	86.5

tested on: MDA-MB-435; experiment: Growth inhibition of human MDA-MB-435 cells assessed as cell growth at 10 uM incubated for 48 hrs by sulforhodamine B assay relative to control; format: functional; conditions: read-out: Activity; summary of the method: as §2

SMILES	growth at 10 µM [%]
COc1ccc(S(=O)(=O)n2ccc(-c3ccc4c(c3)CCC(C)(C)O4)n2)cc1	74.3

tested on: SK-MEL-28; experiment: Growth inhibition of human SK-MEL-28 cells assessed as cell growth at 10 uM incubated for 48 hrs by sulforhodamine B assay relative to control; format: functional; conditions: read-out: Activity; summary of the method: as §3

SMILES	growth at 10 µM [%]
COc1ccc(S(=O)(=O)n2ccc(-c3ccc4c(c3)CCC(C)(C)O4)n2)cc1	98.3

tested on: SK-MEL-5; experiment: Growth inhibition of human SK-MEL-5 cells assessed as cell growth at 10 uM incubated for 48 hrs by sulforhodamine B assay relative to control; format: functional; conditions: read-out: Activity; summary of the method: as §3

SMILES	growth at 10 µM [%]
COc1ccc(S(=O)(=O)n2ccc(-c3ccc4c(c3)CCC(C)(C)O4)n2)cc1	42.6

tested on: UACC-257; experiment: Growth inhibition of human UACC-257 cells assessed as cell growth at 10 uM incubated for 48 hrs by sulforhodamine B assay relative to control; format: functional; conditions: read-out: Activity; summary of the method: as §3

SMILES	growth at 10 µM [%]
COc1ccc(S(=O)(=O)n2ccc(-c3ccc4c(c3)CCC(C)(C)O4)n2)cc1	57.4

tested on: UACC-62; experiment: Growth inhibition of human UACC-62 cells assessed as cell growth at 10 uM incubated for 48 hrs by sulforhodamine B assay relative to control; format: functional; conditions: read-out: Activity; summary of the method: as §3

SMILES	growth at 10 µM [%]
COc1ccc(S(=O)(=O)n2ccc(-c3ccc4c(c3)CCC(C)(C)O4)n2)cc1	50.5

tested on: IGROV-1; experiment: Growth inhibition of human IGROV-1 cells assessed as cell growth at 10 uM incubated for 48 hrs by sulforhodamine B assay relative to control; format: functional; conditions: read-out: Activity; summary of the method: as §2

SMILES	growth at 10 µM [%]
COc1ccc(S(=O)(=O)n2ccc(-c3ccc4c(c3)CCC(C)(C)O4)n2)cc1	90.8

tested on: OVCAR-3; experiment: Growth inhibition of human OVCAR-3 cells assessed as cell growth at 10 uM incubated for 48 hrs by sulforhodamine B assay relative to control; format: functional; conditions: read-out: Activity; summary of the method: as §3

SMILES	growth at 10 µM [%]
COc1ccc(S(=O)(=O)n2ccc(-c3ccc4c(c3)CCC(C)(C)O4)n2)cc1	81.2

tested on: OVCAR-5; experiment: Growth inhibition of human OVCAR-5 cells assessed as cell growth at 10 uM incubated for 48 hrs by sulforhodamine B assay relative to control; format: functional; conditions: read-out: Activity; summary of the method: as §3

SMILES	growth at 10 µM [%]
COc1ccc(S(=O)(=O)n2ccc(-c3ccc4c(c3)CCC(C)(C)O4)n2)cc1	109

tested on: NCI/ADR-RES; experiment: Growth inhibition of human NCI/ADR-RES cells assessed as cell growth at 10 uM incubated for 48 hrs by sulforhodamine B assay relative to control; format: functional; conditions: read-out: Activity; summary of the method: as §2

SMILES	growth at 10 µM [%]
COc1ccc(S(=O)(=O)n2ccc(-c3ccc4c(c3)CCC(C)(C)O4)n2)cc1	57.3

tested on: A498; experiment: Growth inhibition of human A498 cells assessed as cell growth at 10 uM incubated for 48 hrs by sulforhodamine B assay relative to control; format: functional; conditions: read-out: Activity; summary of the method: as §1

SMILES	growth at 10 µM [%]
COc1ccc(S(=O)(=O)n2ccc(-c3ccc4c(c3)CCC(C)(C)O4)n2)cc1	89.1

tested on: RXF 393; experiment: Growth inhibition of human RXF 393 cells assessed as cell growth at 10 uM incubated for 48 hrs by sulforhodamine B assay relative to control; format: functional; conditions: read-out: Activity; summary of the method: as §3

SMILES	growth at 10 µM [%]
COc1ccc(S(=O)(=O)n2ccc(-c3ccc4c(c3)CCC(C)(C)O4)n2)cc1	110

tested on: SN12C; experiment: Growth inhibition of human SN12C cells assessed as cell growth at 10 uM incubated for 48 hrs by sulforhodamine B assay relative to control; format: functional; conditions: read-out: Activity; summary of the method: as §3

SMILES	growth at 10 µM [%]
COc1ccc(S(=O)(=O)n2ccc(-c3ccc4c(c3)CCC(C)(C)O4)n2)cc1	97.5

tested on: UO-31; experiment: Growth inhibition of human UO-31 cells assessed as cell growth at 10 uM incubated for 48 hrs by sulforhodamine B assay relative to control; format: functional; conditions: read-out: Activity; summary of the method: as §3

SMILES	growth at 10 µM [%]
COc1ccc(S(=O)(=O)n2ccc(-c3ccc4c(c3)CCC(C)(C)O4)n2)cc1	78.1

tested on: PC-3; experiment: Growth inhibition of human PC-3 cells assessed as cell growth at 10 uM incubated for 48 hrs by sulforhodamine B assay relative to control; format: functional; conditions: read-out: Activity; summary of the method: as §3

SMILES	growth at 10 µM [%]
COc1ccc(S(=O)(=O)n2ccc(-c3ccc4c(c3)CCC(C)(C)O4)n2)cc1	78

tested on: Hs-578T; experiment: Growth inhibition of human Hs-578T cells assessed as cell growth at 10 uM incubated for 48 hrs by sulforhodamine B assay relative to control; format: functional; conditions: read-out: Activity; summary of the method: as §2

SMILES	growth at 10 µM [%]
COc1ccc(S(=O)(=O)n2ccc(-c3ccc4c(c3)CCC(C)(C)O4)n2)cc1	97.8

tested on: MDA-MB-468; experiment: Growth inhibition of human MDA-MB-468 cells assessed as cell growth at 10 uM incubated for 48 hrs by sulforhodamine B assay relative to control; format: functional; conditions: read-out: Activity; summary of the method: as §2

SMILES	growth at 10 µM [%]
COc1ccc(S(=O)(=O)n2ccc(-c3ccc4c(c3)CCC(C)(C)O4)n2)cc1	36.6
